# Source: ChEMBL document CHEMBL4229380, “Arylureas derived from colchicine: Enhancement of colchicine oncogene downregulation activity” (Eur J Med Chem, 2018)
# pIC50: −log10 of the molar value.
# What was measured:
# HT-29 [1] = experiment: Antiproliferative activity against human HT-29 cells after 2 days by MTT assay; format: functional, cell-based; conditions: HT-29, 48 h
# Procedure, shortened: (§1)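 Cells (5×10^3 per well) in DMEM with 10% FBS, glucose, glutamine and antibiotics were exposed to serial dilutions (stocks in DMSO) for 2 days at 37 °C, 5% CO2. MTT was added for 3 h, formazan was dissolved in DMSO and absorbance read at 490 nm. Viability was taken as % of untreated cells. IC50 was read graphically from three independent experiments.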
# MCF7 = experiment: Antiproliferative activity against human MCF7 cells after 2 days by MTT assay; format: functional, cell-based; conditions: MCF7, 48 h; procedure, shortened: as §1
# HeLa = experiment: Antiproliferative activity against human HeLa cells after 2 days by MTT assay; format: functional, cell-based; conditions: 48 h; procedure, shortened: as §1
# HEK293 = experiment: Antiproliferative activity against human HEK293 cells after 2 days by MTT assay; format: cell-based; conditions: HEK293, 48 h; procedure, shortened: as §1
# HT-29 [2] = experiment: Induction of apoptosis in human HT-29 cells assessed as viable cells at 5 nM after 48 hrs by Annexin V-FITC staining-based flow cytometric analysis (reference value: 82 +/- 1%); format: functional; conditions: HT-29, 48 h, read-out: Activity
# HT-29 [3] = experiment: Induction of apoptosis in human HT-29 cells assessed as apoptotic cells at 5 nM after 48 hrs by Annexin V-FITC staining-based flow cytometric analysis (reference value: 13 +/- 3%); format: functional
# HT-29 [4] = experiment: Induction of apoptosis in human HT-29 cells assessed as necrotic cells at 5 nM after 48 hrs by Annexin V-FITC staining-based flow cytometric analysis (reference value: 2 +/- 6%); format: functional
# HT-29 [5] = experiment: Effect on c-MYC gene expression in human HT-29 cells assessed as c-MYC level at 5 nM after 48 hrs by RT-qPCR analysis; format: functional
# Procedure, shortened: (§2)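 HT-29 cells at 70–80% confluence were seeded at 1.5×10^5 per well and left 24 h, then treated 48 h, with DMSO as control. Total RNA was extracted and VEGF-A, c-Myc and hTERT were quantified by TaqMan qPCR, normalized to β-actin and to living cell number. Results are % expression versus control, at least three measurements.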
# HT-29 [6] = experiment: Effect on hTERT gene expression in human HT-29 cells assessed as hTERT level at 5 nM after 48 hrs by RT-qPCR analysis; format: functional; procedure, shortened: as §2
# HT-29 [7] = experiment: Effect on VEGF gene expression in human HT-29 cells assessed as VEGF level at 5 nM after 48 hrs by RT-qPCR analysis; format: functional; procedure, shortened: as §2
# HT-29 [8] = experiment: Effect on c-MYC protein expression in human HT-29 cells assessed as c-MYC level at 5 nM after 48 hrs by ELISA; format: functional
# Procedure, shortened: (§3)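 HT-29 cells (1.5×10^5 per well, 24 h pre-culture) were treated 48 h and washed in PBS. They were lysed in Tris pH 7.4 buffer with detergents, phosphatase inhibitors, PMSF and protease inhibitors. Lysates were adjusted to 200 µg/mL protein (Bradford) and total c-Myc or VEGFR-2 was measured by sandwich ELISA kit. Values are % of DMSO control, ≥3 measurements.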
# HT-29 [9] = experiment: Effect on VEGFR2 protein expression in human HT-29 cells assessed as VEGFR2 level at 5 nM after 48 hrs by ELISA; format: functional; procedure, shortened: as §3
# HT-29 [10] = experiment: Effect on VEGF protein expression in human HT-29 cells assessed as secreted VEGF level in culture media at 5 nM after 48 hrs by ELISA
# HT-29 [11] = experiment: Induction of apoptosis in human HT-29 cells assessed as viable cells at 15 nM after 48 hrs by Annexin V-FITC staining-based flow cytometric analysis (reference value: 82 +/- 1%); format: functional; conditions: HT-29, 48 h, read-out: Activity
# HT-29 [12] = experiment: Induction of apoptosis in human HT-29 cells assessed as apoptotic cells at 15 nM after 48 hrs by Annexin V-FITC staining-based flow cytometric analysis (reference value: 13 +/- 3%); format: functional
# HT-29 [13] = experiment: Induction of apoptosis in human HT-29 cells assessed as necrotic cells at 15 nM after 48 hrs by Annexin V-FITC staining-based flow cytometric analysis (reference value: 2 +/- 6%); format: functional
# HT-29 [14] = experiment: Effect on c-MYC gene expression in human HT-29 cells assessed as c-MYC level at 15 nM after 48 hrs by RT-qPCR analysis; format: functional; procedure, shortened: as §2
# HT-29 [15] = experiment: Effect on hTERT gene expression in human HT-29 cells assessed as hTERT level at 15 nM after 48 hrs by RT-qPCR analysis; format: functional; procedure, shortened: as §2
# HT-29 [16] = experiment: Effect on VEGF gene expression in human HT-29 cells assessed as VEGF level at 15 nM after 48 hrs by RT-qPCR analysis; format: functional; procedure, shortened: as §2
# HT-29 [17] = experiment: Effect on c-MYC protein expression in human HT-29 cells assessed as c-MYC level at 15 nM after 48 hrs by ELISA; format: functional; procedure, shortened: as §3
# HT-29 [18] = experiment: Effect on VEGFR2 protein expression in human HT-29 cells assessed as VEGFR2 level at 15 nM after 48 hrs by ELISA; format: functional; procedure, shortened: as §3
# HT-29 [19] = experiment: Effect on VEGF protein expression in human HT-29 cells assessed as secreted VEGF level in culture media at 15 nM after 48 hrs by ELISA
# HT-29 [20] = experiment: Induction of apoptosis in human HT-29 cells assessed as viable cells at 0.5 nM after 48 hrs by Annexin V-FITC staining-based flow cytometric analysis (reference value: 82 +/- 1%); format: functional; conditions: HT-29, 48 h, read-out: Activity
# HT-29 [21] = experiment: Induction of apoptosis in human HT-29 cells assessed as apoptotic cells at 0.5 nM after 48 hrs by Annexin V-FITC staining-based flow cytometric analysis (reference value: 13 +/- 3%); format: functional
# HT-29 [22] = experiment: Induction of apoptosis in human HT-29 cells assessed as necrotic cells at 0.5 nM after 48 hrs by Annexin V-FITC staining-based flow cytometric analysis (reference value: 2 +/- 6%); format: functional
# HT-29 [23] = experiment: Effect on c-MYC gene expression in human HT-29 cells assessed as c-MYC level at 0.5 nM after 48 hrs by RT-qPCR analysis; format: functional; procedure, shortened: as §2
# HT-29 [24] = experiment: Effect on hTERT gene expression in human HT-29 cells assessed as hTERT level at 0.5 nM after 48 hrs by RT-qPCR analysis; format: functional; procedure, shortened: as §2
# HT-29 [25] = experiment: Effect on VEGF gene expression in human HT-29 cells assessed as VEGF level at 0.5 nM after 48 hrs by RT-qPCR analysis; format: functional; procedure, shortened: as §2
# HT-29 [26] = experiment: Effect on c-MYC protein expression in human HT-29 cells assessed as c-MYC level at 0.5 nM after 48 hrs by ELISA; format: functional; procedure, shortened: as §3
# HT-29 [27] = experiment: Effect on VEGFR2 protein expression in human HT-29 cells assessed as VEGFR2 level at 0.5 nM after 48 hrs by ELISA; format: functional; procedure, shortened: as §3
# HT-29 [28] = experiment: Effect on VEGF protein expression in human HT-29 cells assessed as secreted VEGF level in culture media at 0.5 nM after 48 hrs by ELISA
# HT-29 [29] = experiment: Induction of apoptosis in human HT-29 cells assessed as viable cells at 25 nM after 48 hrs by Annexin V-FITC staining-based flow cytometric analysis (reference value: 82 +/- 1%); format: functional; conditions: HT-29, 48 h, read-out: Activity
# HT-29 [30] = experiment: Induction of apoptosis in human HT-29 cells assessed as apoptotic cells at 25 nM after 48 hrs by Annexin V-FITC staining-based flow cytometric analysis (reference value: 13 +/- 3%); format: functional
# HT-29 [31] = experiment: Induction of apoptosis in human HT-29 cells assessed as necrotic cells at 25 nM after 48 hrs by Annexin V-FITC staining-based flow cytometric analysis (reference value: 2 +/- 6%); format: functional
Compound,pIC50 (HT-29 [1]),pIC50 (MCF7),pIC50 (HeLa),pIC50 (HEK293),viability at 0.005 µM (HT-29 [2]),Activity (HT-29 [3]),Activity (HT-29 [4]),Activity (HT-29 [5]),Activity (HT-29 [6]),Activity (HT-29 [7]),Activity (HT-29 [8]),Activity (HT-29 [9]),Activity (HT-29 [10]),viability at 0.015 µM (HT-29 [11]),Activity (HT-29 [12]),Activity (HT-29 [13]),Activity (HT-29 [14]),Activity (HT-29 [15]),Activity (HT-29 [16]),Activity (HT-29 [17]),also measured
COc1cc2c(c(OC)c1OC)-c1ccc(OC)c(=O)cc1[C@@H](NC(=O)Nc1ccc(F)cc1Cl)CC2,8.76,8.92,8.30,8.77,46%,53%,1%,58%,80%,64%,104%,15%,67%,,,,,,,,
COc1cc2c(c(OC)c1OC)-c1ccc(OC)c(=O)cc1[C@@H](NC(=O)Nc1ccc(F)cc1C)CC2,7.85,8.00,7.68,7.19,,,,,,,,,,73%,26%,1%,65%,68%,63%,110%,Activity (HT-29 [18]): 62%; Activity (HT-29 [19]): 90%
COc1cc2c(c(OC)c1OC)-c1ccc(OC)c(=O)cc1[C@@H](NC(=O)Nc1c(F)cccc1F)CC2,7.60,7.38,7.74,7.34,,,,,,,,,,87%,12%,1%,88%,36%,38%,42%,Activity (HT-29 [18]): 35%; Activity (HT-29 [19]): 11%
COc1cc2c(c(OC)c1OC)-c1ccc(OC)c(=O)cc1[C@@H](NC(=O)Nc1ccccc1C)CC2,7.59,6.92,7.49,7.36,,,,,,,,,,,,,,,,,viability at 0.025 µM (HT-29 [29]): 64%; Activity (HT-29 [30]): 34%; Activity (HT-29 [31]): 2%

# Continued, in another order:
pIC50 (HT-29 [1]),pIC50 (MCF7),pIC50 (HeLa),Compound,pIC50 (HEK293),viability at 0.005 µM (HT-29 [2]),Activity (HT-29 [3]),Activity (HT-29 [4]),Activity (HT-29 [5]),Activity (HT-29 [6]),Activity (HT-29 [7]),Activity (HT-29 [8]),Activity (HT-29 [9]),Activity (HT-29 [10]),viability at 0.015 µM (HT-29 [11]),Activity (HT-29 [12]),Activity (HT-29 [13]),Activity (HT-29 [14]),Activity (HT-29 [15]),Activity (HT-29 [16]),Activity (HT-29 [17]),also measured
9.10,8.89,8.92,COc1cc2c(c(OC)c1OC)-c1ccc(OC)c(=O)cc1[C@@H](NC(=O)Nc1ccccc1Cl)CC2,9.15,,,,,,,,,,,,,,,,,viability at 0.0005 µM (HT-29 [20]): 58%; Activity (HT-29 [21]): 41%; Activity (HT-29 [22]): 1%; Activity (HT-29 [23]): 25%; Activity (HT-29 [24]): 46%; Activity (HT-29 [25]): 30%; Activity (HT-29 [26]): 51%; Activity (HT-29 [27]): 38%; Activity (HT-29 [28]): 34%
8.37,6.43,8.10,COc1cc2c(c(OC)c1OC)-c1ccc(OC)c(=O)cc1[C@@H](NC(=O)Nc1cccc(Cl)c1)CC2,8.34,62%,37%,1%,104%,90%,95%,87%,15%,114%,,,,,,,,
